Measured values pooled from the literature.
Compare with care: the assays were run in different laboratories. Converted amounts (≈) assume the structure as drawn.
CYP3A7: Cytochrome P450 3A7 (CYP3A7, Homo sapiens, UniProt P24462)

Cc1ccc(Cn2cc(C(=O)NN)c(=O)c3cc(Oc4ccccc4)ccc32)cc1 — compound remaining (metabolic stability; male CD-1 mouse, liver microsomes; 1 µM, 30 min): 96%
N#Cc1cnn2c(NC3CC3)cc(Nc3cc(-n4cnnc4)ccc3F)nc12 — compound remaining (metabolic stability; male CD-1 mouse, liver microsomes; 5 µM, 30 min, pH 7.4): 100%
COc1ccc2c(O[C@@H]3C[C@H]4C(=O)N[C@]5(C(=O)NS(=O)(=O)C6CC6)C[C@H]5/C=C\CCCCN(C)C(=O)[C@@H]4C3)cc(-c3nc(C(C)C)cs3)nc2c1C — inhibition (CYP3A7; enzyme activity, inhibitor, fluorescence; 20 µM, 10 min, pH 7.4): ≥ 50%
N#Cc1cnn2c(Nc3cn(CCN4CCOCC4)cn3)cc(Nc3cccc(-n4cnnc4)c3)nc12 — compound remaining (metabolic stability; male CD-1 mouse, liver microsomes; 5 µM, 30 min, pH 7.4): 81%
O=[N+]([O-])c1ccc(/C=N/c2c(-c3ccccc3)nc3ccc(Cl)cn23)cc1 — CC50 (MT4; cell growth or viability, MTT; 5 days): > 125 µg/mL
Cc1cnc(C(=O)N[C@H]2CCCCC/C=C\[C@@H]3C[C@@]3(C(=O)NS(=O)(=O)C3CC3)NC(=O)[C@@H]3C[C@@H](Oc4nc5ccccc5c5ccccc45)CN3C2=O)cn1 — KI (inactivation) (CYP3A7; enzyme activity, inhibitor; pH 7.4, with preincubation): 4.66 µM
Cc1ccnc2c1NC(=O)c1cccnc1N2C1CC1 — CC50 (MT4; cell growth or viability, MTT; 5 days): > 4 µg/mL
N#Cc1cnn2c(NC3CC3)cc(Nc3ccc(N4CCC[C@H](N)C4)c(-n4cnnc4)c3)nc12 — compound remaining (metabolic stability; male CD-1 mouse, liver microsomes; 5 µM, 30 min, pH 7.4): 98%
COC(=O)N[C@H](C(=O)N1CC2(CC2)C[C@H]1c1ncc(-c2ccc3c(c2)C(F)(F)c2cc(-c4ccc5nc([C@@H]6[C@H]7CC[C@H](C7)N6C(=O)[C@@H](NC(=O)OC)C(C)C)[nH]c5c4)ccc2-3)[nH]1)C(C)C — inhibition (CYP3A7; enzyme activity, inhibitor, fluorescence; 20 µM, 10 min, pH 7.4): ≥ 50%
N#Cc1cnn2c(NC3CC(F)(F)C3)cc(Nc3cccc(-n4cnnc4)c3)nc12 — compound remaining (metabolic stability; male CD-1 mouse, liver microsomes; 5 µM, 30 min, pH 7.4): 75%
Oc1ccccc1/C=N/c1c(-c2ccccc2)nc2ccc(Cl)cn12 — CC50 (MT4; cell growth or viability, MTT; 5 days): 17.9 µg/mL (≈ 51.5 µM)
N#C[C@@]12C[C@@H]1[C@@H](n1cnc3c(N[C@@H](C4CCC4)C4CC4)nc(I)nc31)[C@H](O)[C@@H]2O — compound remaining (metabolic stability; mouse, liver microsomes; 1 h): 72.6%
